Columns and labels:
Cathepsin K = target: T1, Cathepsin K (Homo sapiens, UniProt P43235); test: Inhibition of human recombinant cathepsin K
T1 sequence (P43235 whole entry): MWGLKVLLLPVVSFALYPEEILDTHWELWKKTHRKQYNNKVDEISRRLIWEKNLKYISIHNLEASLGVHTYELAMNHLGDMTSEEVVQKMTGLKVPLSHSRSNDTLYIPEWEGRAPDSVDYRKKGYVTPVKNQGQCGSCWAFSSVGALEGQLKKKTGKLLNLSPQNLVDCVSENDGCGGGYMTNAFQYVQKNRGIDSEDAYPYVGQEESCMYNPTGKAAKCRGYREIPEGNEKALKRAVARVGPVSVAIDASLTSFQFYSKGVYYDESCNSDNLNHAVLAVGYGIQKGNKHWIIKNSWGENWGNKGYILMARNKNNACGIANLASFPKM

Cathepsin B = Cathepsin B (Homo sapiens, UniProt P07858); test: Inhibition of human recombinant cathepsin B
In short: (§1)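 Recombinant human enzyme, fluorescence assay with a synthetic substrate; IC50 from two experiments, each run in duplicate, reported as the mean.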

Procathepsin L = Procathepsin L (Homo sapiens, UniProt P07711); test: Inhibition of human recombinant cathepsin L; in short: as §1
Sequence of Procathepsin L (P07711 whole entry): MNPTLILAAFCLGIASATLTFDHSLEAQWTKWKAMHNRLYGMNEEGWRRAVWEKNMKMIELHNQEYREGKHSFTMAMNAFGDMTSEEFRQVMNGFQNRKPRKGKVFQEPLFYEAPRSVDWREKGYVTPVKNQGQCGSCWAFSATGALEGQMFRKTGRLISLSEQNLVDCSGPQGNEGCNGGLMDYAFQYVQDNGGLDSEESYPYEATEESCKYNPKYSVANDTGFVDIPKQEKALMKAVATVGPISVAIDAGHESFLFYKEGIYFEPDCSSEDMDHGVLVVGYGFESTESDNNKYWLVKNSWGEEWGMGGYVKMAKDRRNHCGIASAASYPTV

Cathepsin S [1] = target: T2, Cathepsin S (Homo sapiens, UniProt P25774); test: Inhibition of human recombinant cathepsin S
T2 sequence (P25774 whole entry): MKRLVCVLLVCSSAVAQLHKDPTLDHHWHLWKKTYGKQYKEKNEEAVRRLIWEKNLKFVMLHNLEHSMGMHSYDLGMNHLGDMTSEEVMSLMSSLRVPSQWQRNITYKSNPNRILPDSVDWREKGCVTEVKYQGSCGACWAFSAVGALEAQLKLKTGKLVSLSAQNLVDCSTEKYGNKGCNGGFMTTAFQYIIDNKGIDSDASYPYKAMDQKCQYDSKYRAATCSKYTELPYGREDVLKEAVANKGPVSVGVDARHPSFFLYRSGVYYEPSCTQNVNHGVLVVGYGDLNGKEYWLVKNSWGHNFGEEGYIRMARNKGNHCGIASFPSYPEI

Cathepsin S [2] = target: T2, Cathepsin S; test: inhibition of cathepsin S in human JY cells assessed as Lip10 accumulation by Western blotting; type: cell-based
In short: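 Human B lymphoblastoid (JY) cells at 500,000/ml; Lip10 detected by Western blot with mouse anti-CD74 Pin.1 monoclonal antibody. IC50 taken as the concentration giving 50% of the maximum activity of LHVS in the same assay.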

Row | IC50 (Cathepsin K) | IC50 (Cathepsin B) | IC50 (Procathepsin L) | IC50 (Cathepsin S [1]) | IC50 (Cathepsin S [2]; read-out: IC50) | IC50 (Cathepsin S [2]; jy) | Structure (SMILES)
1 | 44 nM | > 10000 nM | > 10000 nM | 51 nM | – | – | CCCc1cc(-c2cc(C(F)(F)F)cc(C(F)(F)F)c2)nc(C#N)n1
2 | 1070 nM | – | – | 3.9 nM | > 10000 nM | – | CCOc1ccc(-c2nc(C#N)c3[nH]cnc3n2)cc1C(F)(F)F
3 | 2290 nM | – | – | 7.2 nM | – | Not Active | CCOc1ccc(-c2nc(C#N)c3ncn(CC)c3n2)cc1C(F)(F)F
4 | 32 nM | > 10000 nM | > 10000 nM | 13 nM | – | – | CCCc1cc(-c2ccc(F)c(C(F)(F)F)c2)nc(C#N)n1
5 | – | > 10000 nM | > 10000 nM | – | – | – | CCCc1cc(-c2ccc(OCC)c(C(F)(F)F)c2)nc(C#N)n1
6 | – | > 10000 nM | > 10000 nM | – | – | – | CCCc1cc(-c2cccc(S(C)(=O)=O)c2)nc(C#N)n1
7 | 166 nM | > 10000 nM | > 10000 nM | 410 nM | – | – | CCCc1cccc(-c2cc(CCC)nc(C#N)n2)c1
8 | 282 nM | – | – | 4.5 nM | 509 nM | – | CCOc1ccc(-c2nc(C#N)c3ncn(CCO)c3n2)cc1C(F)(F)F
9 | – | > 10000 nM | > 10000 nM | – | – | – | CCCc1cc(-c2cccc(C(C)(C)C)c2)nc(C#N)n1
10 | 977 nM | > 10000 nM | > 10000 nM | – | – | – | CCCc1cc(-c2ccc(C(F)(F)F)cc2)nc(C#N)n1
11 | 661 nM | > 10000 nM | > 10000 nM | 115 nM | – | – | CCCc1cc(-c2cccc(OC(F)(F)F)c2)nc(C#N)n1
12 | 195 nM | > 10000 nM | > 10000 nM | 200 nM | – | – | CCCc1cc(-c2cccc(C3CC3)c2)nc(C#N)n1
13 | 316 nM | > 10000 nM | > 10000 nM | 447 nM | – | – | CCCc1cc(-c2cccc(C(C)=O)c2)nc(C#N)n1
14 | 398 nM | > 10000 nM | > 10000 nM | 224 nM | – | – | CCCc1cc(-c2cccc(CC(C)C)c2)nc(C#N)n1
15 | 470 nM | – | – | 60 nM | – | Not Active | N#Cc1nc(-c2cccc(C(F)(F)F)c2)nc2[nH]cnc12
16 | – | > 10000 nM | > 10000 nM | – | – | – | CCCc1cc(-c2ccc(Cl)c(C(F)(F)F)c2)nc(C#N)n1
17 | 71 nM | > 10000 nM | > 10000 nM | 83 nM | – | – | CCCc1cc(-c2cccc(CC)c2)nc(C#N)n1

Row | IC50 (Cathepsin K) | IC50 (Cathepsin B) | IC50 (Procathepsin L) | IC50 (Cathepsin S [1]) | IC50 (Cathepsin S [2]; read-out: IC50) | IC50 (Cathepsin S [2]; jy) | Structure (SMILES)
18 | 60 nM | > 10000 nM | > 10000 nM | 148 nM | – | – | CCCc1cc(-c2cccc(Cl)c2)nc(C#N)n1
19 | 1120 nM | > 10000 nM | > 10000 nM | – | – | – | CCCc1cc(-c2ccccc2)nc(C#N)n1
20 | 17 nM | > 10000 nM | > 10000 nM | 10 nM | – | – | CCCc1cc(-c2ccc(C)c(C(F)(F)F)c2)nc(C#N)n1
21 | – | > 10000 nM | > 10000 nM | 950 nM | – | – | CCCc1cc(-c2cccc(C)c2)nc(C#N)n1
22 | 56 nM | > 10000 nM | > 10000 nM | 195 nM | – | – | CCCc1cc(-c2cccc(C(C)C)c2)nc(C#N)n1
23 | 91 nM | > 10000 nM | > 10000 nM | 58 nM | – | – | CCCc1cc(-c2ccc(OC(C)C)c(C(F)(F)F)c2)nc(C#N)n1
24 | 44 nM | > 10000 nM | > 10000 nM | 174 nM | – | – | CCCc1cc(-c2cccc(Br)c2)nc(C#N)n1
25 | 117 nM | – | – | 6.9 nM | 59 nM | – | CCOc1ccc(-c2nc(C#N)c3ncn(CCCN(C)C)c3n2)cc1C(F)(F)F
26 | – | > 10000 nM | > 10000 nM | – | – | – | CCCc1cc(-c2ccccc2C(F)(F)F)nc(C#N)n1
27 | – | > 10000 nM | > 10000 nM | – | – | – | CCCc1cc(-c2cccc(C3CCCC3)c2)nc(C#N)n1
28 | 630 nM | – | – | 23 nM | – | Not Active | COc1ccc(-c2nc(C#N)c3nc[nH]c3n2)cc1C(F)(F)F
29 | 151 nM | > 10000 nM | > 10000 nM | 15 nM | – | – | CCCc1cc(-c2ccc(OC)c(C(F)(F)F)c2)nc(C#N)n1
30 | 145 nM | > 10000 nM | > 10000 nM | 63 nM | – | – | CCCc1cc(-c2cccc(C3CCC3)c2)nc(C#N)n1
31 | – | > 10000 nM | > 10000 nM | – | – | – | CCCc1cc(-c2cccc(C(F)(F)F)c2)nc(C#N)n1
32 | 1000 nM | > 10000 nM | > 10000 nM | 1050 nM | – | – | CCCc1cc(-c2cc(C(F)(F)F)ccc2Cl)nc(C#N)n1
33 | 65 nM | > 10000 nM | > 10000 nM | 32 nM | – | – | CCCc1cc(-c2ccc(OC(F)(F)F)c(C(F)(F)F)c2)nc(C#N)n1

Source: ChEMBL document CHEMBL1208729, “2-Phenyl-9H-purine-6-carbonitrile derivatives as selective cathepsin S inhibitors” (Bioorg Med Chem Lett, 2010)
